Bioassay records: PubChem, The Scripps Research Institute Molecular Screening Center
Only some compounds are listed: those with a hit (about 0.55% of all), similar ones and a draw of the others.
OXTR ag: activates the human oxytocin receptor | P30559 | CHO-OTR cells, Fluo-8 calcium fluorescence; normalized: DMSO 0%, oxytocin 100% | activation, % at 3 µM | 0.32% of 320,000 active;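 active = activation above the mean of all tested compounds plus 3 SD, cutoff set per screening run, cut at about 20% in these data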;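 note: peak over basal fluorescence ratio from a 100 s FLIPR kinetic read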
Target sequence (P30559 whole entry, looked up): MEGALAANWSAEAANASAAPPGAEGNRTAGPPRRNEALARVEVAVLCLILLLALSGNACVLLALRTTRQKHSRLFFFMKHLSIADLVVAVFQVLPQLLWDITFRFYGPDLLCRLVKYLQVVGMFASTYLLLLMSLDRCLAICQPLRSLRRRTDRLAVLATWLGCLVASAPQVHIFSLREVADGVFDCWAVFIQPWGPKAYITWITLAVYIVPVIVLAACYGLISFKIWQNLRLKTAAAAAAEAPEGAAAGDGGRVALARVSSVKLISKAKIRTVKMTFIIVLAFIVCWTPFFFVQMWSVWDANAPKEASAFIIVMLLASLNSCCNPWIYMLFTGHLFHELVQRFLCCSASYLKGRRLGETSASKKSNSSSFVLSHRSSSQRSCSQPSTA
TRPML3 ag: agonists of human TRPML3 channel. activation, % at 3 µM. HEK293 TRPML3-YFP, Fluo-8 calcium fluorescence; 100% = the carbachol control signal. 0.29% of 220,000 active. Q8TDD5;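 active = activation above its plate's cutoff, the mean activation of the plate's test wells plus 3 SD, cut at about 12% in these data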;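 note: 0% = DMSO only wells and 100% = carbachol wells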
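Material: HEK293 cells stably carrying human TRPML3-YFP; compound dosing: single dose, 3 µM final nominal compound, 0.3% DMSO final; incubation: 1-h 37 °C dye load, 5-s basal, 120-s post-compound reads; technique: Fluo-8 intracellular calcium fluorescence, excitation 470-495 nm, emission 515-575 nm; read-out basis: percent activation from peak-to-basal fluorescence ratio, scaled between DMSO and carbachol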
V1aR counter: activates human V1a receptor in oxytocin agonist counter-screen. CHO-V1R cells, Fluo-8 calcium fluorescence, agonist mode; 0% DMSO, 100% 3 nM vasopressin. activation, % at 3 µM. 0.25% of 320,000 active;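 active = activation above the mean activation of all tested compounds plus 3 SD, per screening run, cut at about 20% in these data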;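 note: signal is peak over basal fluorescence ratio across a 100 second FLIPR read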
OXTR potentiate: potentiates the human oxytocin receptor response; CHO-OTR cells, Fluo-8 calcium fluorescence, potentiator mode; 0% = oxytocin EC15, 100% = EC100; activation, % at 3 µM; P30559; 0.061% of 320,000 active;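 active = activation above that plate's cutoff, the mean activation of tested compounds plus 3 SD, cut at about 6.6% in these data, passing the limit was not always enough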;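 note: 100% uses oxytocin at 75 nM as the full agonist control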
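Assay system: CHO cell line stably expressing human OTR. Reagent: EC15 oxytocin agonist. Dosing: single dose, 3.0 µM nominal final compound concentration. Timing: compound 6 min at room temperature before oxytocin, 100 s read. Signal: kinetic Fluo-8 calcium fluorescence. Controls: oxytocin EC15 low and EC100 high.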
TRPN1 ag: activates the zebrafish TRPN1 channel. HEK293 zebrafish TRPN1-YFP, Fluo-8 calcium fluorescence; 100% = response to 87 µM carbachol. activation, % at 3 µM. 0.18% of 220,000 active;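 active = activation above its plate's cutoff, the mean activation of test wells on that plate plus 3 SD, cut at about 19% in these data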;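 note: 0% = DMSO alone and 100% = 87 µM carbachol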
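Assay system: Zebrafish TRPN1-YFP in HEK293 cells | Incubation: Dye loading 1 h at 37 °C, then 30 min room temperature | Measured by: Kinetic Fluo-8 fluorescence, ex 470-495, em 515-575 nm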
TRPN1 counter: activates zebrafish TRPN1, counter-screen for TRPML3 agonists; shares compounds with TRPML3 ag; HEK293 zebrafish TRPN1-YFP, Fluo-8 calcium fluorescence; scaled: carbachol wells 100%, DMSO wells 0%; activation, % at 3 µM; 10% of 310 active; AID 1525;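 active = mean activation over replicates above a set limit taken from the earlier TRPN1 channel primary screen, cut at about 19% in these data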;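 note: 100% = carbachol and 0% = 0.3% DMSO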
TRPML3 ag conf: confirmation of human TRPML3 channel agonists. shares compounds with TRPML3 ag. HEK293 TRPML3-YFP, Fluo-8 calcium fluorescence; 100% set by carbachol, 0% by DMSO. activation, % at 3 µM. 80% of 310 active;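 active = activation above a set limit derived from the earlier primary screen, cut at about 12% in these data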
Active calls of the source: *; x = no result shown.

SMILES	OXTR ag	TRPML3 ag	V1aR counter	OXTR potentiate	TRPN1 ag	TRPN1 counter	TRPML3 ag conf
CN(C)/C=C1\C=C2C(=O)c3ccccc3N2C1=O	436*	357*	95*	-22	729*	x	x
Cc1ccc(S(=O)(=O)N2CCc3ccccc3C2CN2C(=O)c3ccccc3C2=O)cc1 (centres undefined)	-1	22*	-1	-16	1	-1	13*
CCN1CCN(c2ccc(S(=O)(=O)N3CCCCC3)cc2NC(=O)Cc2c(F)cccc2Cl)CC1	2	x	0	-6	x	x	x
O=C(Nc1cccc(Cl)c1)Nc1cccc(Cl)c1	14	5	9	-22	10	x	x
CCc1nnc(NC(=O)c2ncc(Cl)c(Cl)c2Cl)s1	0	x	0	2	x	x	x
OCCNCc1c(OCc2ccc(Cl)cc2)ccc2ccccc12	30*	x	30*	-20	x	x	x
Cc1ccc(Cl)cc1N1CCN(S(=O)(=O)N2CCCCC2)CC1	-2	30*	0	-13	-1	-2	111*
O=C1C=C(NC2=CC3OC(c4ccccc4)OCC3OC2=O)CCC1 (centres undefined)	1	30*	1	1	1	1	1
O=S(=O)(Nc1ccccc1N1CCCCC1)c1ccc(F)cc1	-3	31*	-1	2	-3	-2	78*
CCOc1ccc(NS(=O)(=O)c2ccc(C(=O)NCC(c3ccco3)N(C)C)cc2)cc1 (centres undefined)	26*	x	23*	-17	x	x	x
CC1=CC(=O)C(C(C)C)=C/C1=N/OS(=O)(=O)c1ccccc1	5	19*	12	-18	16	14	23*
C=C(C)CN1CCN(S(=O)(=O)c2ccc(C)c(N(C)S(=O)(=O)c3ccc(C)cc3)c2C)CC1	-1	60*	0	-6	2	-1	78*
O=c1c(O)c(-c2cccs2)oc2ccc(Cl)cc12	63*	52*	92*	-13	49*	x	x
C=CCn1c(SCCC)nc(O)cc1=O	48*	28*	70*	-12	1	2	0
CCCN(CCC)S(=O)(=O)c1ccc(C(=O)N2CCCc3ccccc32)cc1	-1	133*	0	-7	6	6	104*
CSc1sc(C(=O)N2CCc3ccccc32)cc1S(=O)(=O)C(C)C	-1	x	0	-8	x	x	x
C=CCn1c(SC(C)CC)nc(O)cc1=O (centres undefined)	46*	3	30*	-32	2	x	x
Cc1cc(C)cc(NC(=O)Cn2cc3c(n2)CCCCC3)c1	-1	0	-1	3	-1	x	x
NC(=NCc1ccccc1)c1cccc([N+](=O)[O-])c1	2	x	1	-1	x	x	x
COc1cc(/C=C/C(=O)OCC(=O)NC(C)c2ccccc2)cc(OC)c1OC (centres undefined)	0	x	1	3	x	x	x
COc1ccc(NS(=O)(=O)c2ccc(N3CCCC3)c(N)c2)cc1	9	x	9	-10	x	x	x
CCCN(CCC)C(=O)CSc1nc2ccccc2c(=O)n1CC1COc2ccccc2O1 (centres undefined)	0	-1	0	-6	1	x	x
CCCc1nc2ccc(NC(=O)c3cccs3)cc2c(=O)n1Cc1ccccc1Cl	0	1	-1	-2	-1	x	x
Cc1cc2c3c([nH]c2cc1S(=O)(=O)NCCCOC(C)C)CC(C)(C)CC3=O	2	x	4	-9	x	x	x
CC(C)(C)c1ccc(NC(=O)C2=CC=CN3CCS(=O)(=O)N=C23)cc1	4	x	2	-9	x	x	x
SMILES	OXTR ag	TRPML3 ag	V1aR counter	OXTR potentiate	TRPN1 ag	TRPN1 counter	TRPML3 ag conf
COc1ccc(S(=O)(=O)N2CCCC2)c(Cl)c1Cl	-1	11*	0	3	-1	0	4
Cc1ccc(C2=CC(c3ccc(N(C)C)cc3)n3nnnc3N2)cc1 (centres undefined)	7	18*	10	-7	15	2	0
CC1=CC(C)(C)N(C(=O)CSc2nnc(-c3ccc(C)cc3)o2)c2ccc(C)cc21	-1	62*	0	-20	0	-2	49*
CCCOc1cc(C)c(Cl)cc1S(=O)(=O)N(CC)CC	-2	26*	-2	-9	-2	-2	97*
O=C(Nc1ccc2c(c1)CCCN2C(=O)c1ccccc1)c1ccccc1Br	6	x	8	-6	x	x	x
Cc1n[nH]c(C)c1N1C(=O)c2cccc3c(N4CCCCCC4)ccc(c23)C1=O	146*	86*	150*	-24	125*	x	x
O=C1c2ccccc2CCCC12N=NCC2c1cccc2ccccc12 (centres undefined)	1	56*	-1	-9	-2	-2	67*
CCOC(=O)CN1C(=O)S/C(=C/C=C/c2ccc(N(C)C)cc2)C1=O	26*	6	28*	-17	6	x	x
COc1cc(/C=C2\CC/C(=C\c3ccc(OCCO)c(OC)c3)C2=O)ccc1OCCO	30*	27*	43*	-19	50*	x	x
COc1cc(OC)c2c(-c3ccccc3)cc(=O)oc2c1C(CCN1CCCC(C)C1)c1ccc(N(C)C)cc1 (centres undefined)	4	x	1	0	x	x	x
COc1ccc(C2C=C(c3ccccc3)Nc3nc(CCCO)nn32)cc1 (centres undefined)	-1	0	-1	-15	0	x	x
CCN1CCN(CC(=O)Nc2cc(S(=O)(=O)N(CC)c3ccccc3)ccc2Cl)CC1	2	x	2	-9	x	x	x
COc1ccc(OC)c(S(=O)(=O)N2CCc3ccccc32)c1	-1	2	-1	-4	-2	x	x
Cc1ccc(S(=O)(=O)NC2CCCCC2)c2nsnc12	-2	11*	0	-7	-1	0	12*
O=S(=O)(c1cnc(Cl)c(Cl)c1)N1CCc2ccccc21	-3	16*	-1	-5	-2	x	x
O=C(NCc1ccc(F)cc1)c1cccc2c1C(=O)c1ccc(N3CCC(Cc4ccccc4)CC3)cc1S2(=O)=O	20*	x	27*	-12	x	x	x
O=C(/C=C/c1ccco1)Nc1ccc(-c2nc3ccccc3[nH]2)cc1	0	0	0	-7	1	x	x
O=c1[nH]c(C2CCN(S(=O)(=O)c3ccccc3)CC2)nc2c1nnn2Cc1cccc(Cl)c1	-1	x	-1	-4	x	x	x
Cc1cc(NC(=O)COC(=O)C2CCC2)no1	0	1	-1	-8	1	x	x
COc1ccc(C2CC3(CC(C)(C)NC(SC)=N3)Oc3cc(O)cc(C)c32)cc1 (centres undefined)	39*	1	51*	-10	1	x	x
